Results on ten molecules are retold here after ChEMBL document CHEMBL1131185, “Syntheses of new isodethiaazacephems as potent antibacterial agents” (1998).

Converted amounts (≈) assume the structure as drawn.

In one assay the test system is Escherichia coli. Put plainly: In Vitro minimal inhibitory concentration against Escherichia coli (ATCC 39188). Type of assay: functional. The gist of the method:
(§1)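 Serial broth dilution in heart infusion broth. Inoculum was a 10^-4 dilution of an overnight culture. Seeded antibiotic-containing tubes were incubated 37 °C for 20 h. […] Values are the average of triplicate determinations.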

In the next assay the test system is Staphylococcus aureus. Put plainly: In Vitro minimal inhibitory concentration against Staphylococcus aureus (FDA 209P). Type of assay: functional. A digest of the protocol:
as §1

A further assay concerns Klebsiella pneumoniae. Briefly: In Vitro minimal inhibitory concentration against Klebsiella pneumoniae (NCTC 418). Type of assay: functional. The gist of the method:
as §1

In another assay the test system is Pseudomonas aeruginosa. Briefly: In Vitro minimal inhibitory concentration against Pseudomonas aeruginosa (1101-75). Type of assay: functional. A digest of the protocol: as §1
In another assay the test system is Salmonella typhi. Put plainly: In Vitro minimal inhibitory concentration against Salmonella typhi (O-901). Type of assay: functional, Salmonella enterica subsp. enterica serovar Typhi. The note with it: Salmonella enterica. A digest of the protocol:
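Serial broth dilution MIC. Inoculum: overnight culture diluted 10^-4 in heart infusion broth. Seeded antibiotic-containing broth tubes incubated 20 h at 37 °C. MIC is the lowest concentration preventing visible growth. Concentrations tested up to 128 μg/mL. Values are the average of triplicate determinations.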

By MIC is commonly meant the lowest concentration that inhibits growth of the organism. A low value points to greater potency. As for `CC1=C(C(=O)O)N2C(=O)[C@@H](NC(=O)Cc3ccccc3)[C@H]2SC1`, the MIC amounted to 13.1 mg/L (≈ 39.5 µM) in the assay with Escherichia coli; 0.64 mg/L (≈ 1.93 µM) with Staphylococcus aureus; 2.98 mg/L (≈ 8.97 µM) against Klebsiella pneumoniae; 100 mg/L (≈ 301 µM) in the assay on Pseudomonas aeruginosa; 24.5 mg/L (≈ 73.7 µM) in the assay with Salmonella typhi.

For the molecule `CS(=O)(=O)C1(C(=O)O)C(=O)NC[C@@H]2[C@H](NC(=O)Cc3ccccc3)C(=O)N21` (stereo not given in full), the MIC is 97.2 mg/L (≈ 246 µM) against Escherichia coli; 48.5 mg/L (≈ 123 µM) against Staphylococcus aureus; 51 mg/L (≈ 129 µM) in the assay with Klebsiella pneumoniae; 120 mg/L (≈ 303 µM) with Pseudomonas aeruginosa; 65.3 mg/L (≈ 165 µM) against Salmonella typhi.

Consider `O=C(Cc1ccccc1)N[C@@H]1C(=O)N2C(C(=O)O)=C(OS(=O)(=O)C(F)(F)F)NC[C@H]12` (racemic), for which the MIC in the assay with Escherichia coli is 0.09 mg/L (≈ 0.2 µM); against Staphylococcus aureus, 0.01 mg/L (≈ 0.0223 µM); against Klebsiella pneumoniae, 0.24 mg/L (≈ 0.534 µM); against Pseudomonas aeruginosa, 1.15 mg/L (≈ 2.56 µM); against Salmonella typhi it was 0.68 mg/L (≈ 1.51 µM).

Turning to `O=C(Cc1ccccc1)N[C@@H]1C(=O)N2C(C(=O)O)=C(O)NC[C@H]12` (racemic), the MIC was 94.7 mg/L (≈ 298 µM) against Escherichia coli; 29.5 mg/L (≈ 93 µM) against Staphylococcus aureus; over 128 mg/L in the assay on Klebsiella pneumoniae; over 128 mg/L in the assay on Pseudomonas aeruginosa; over 128 mg/L in the assay with Salmonella typhi.

Turning to `CS(=O)(=O)C1=C(O)NC[C@@H]2[C@H](NC(=O)Cc3ccccc3)C(=O)N12` (racemic), the MIC in the assay on Escherichia coli, in the assay on Staphylococcus aureus, against Klebsiella pneumoniae, against Pseudomonas aeruginosa and with Salmonella typhi was over 128 mg/L each time.

For `CS(=O)(=O)OC1=C(C(=O)OCc2ccccc2)N2C(=O)[C@@H](NC(=O)Cc3ccccc3)[C@H]2CN1` (racemic), the MIC in the assay with Escherichia coli, in the assay on Staphylococcus aureus, with Klebsiella pneumoniae, in the assay with Pseudomonas aeruginosa and against Salmonella typhi was over 128 mg/L in each case.

With `O=C(Cc1ccccc1)N[C@@H]1C(=O)N2C(C(=O)OCc3ccccc3)=C(OS(=O)(=O)C(F)(F)F)NC[C@H]12` (racemic), the MIC against Escherichia coli, against Staphylococcus aureus, in the assay with Klebsiella pneumoniae, against Pseudomonas aeruginosa and with Salmonella typhi was over 128 mg/L in each case.

For the molecule `CS(=O)(=O)OC1=C(C(=O)O)N2C(=O)[C@@H](NC(=O)Cc3ccccc3)[C@H]2CN1` (racemic), the MIC against Escherichia coli is 0.95 mg/L (≈ 2.4 µM); against Staphylococcus aureus it was 0.07 mg/L (≈ 0.177 µM); against Klebsiella pneumoniae, 0.68 mg/L (≈ 1.72 µM); against Pseudomonas aeruginosa, 4.38 mg/L (≈ 11.1 µM); in the assay with Salmonella typhi, 1.2 mg/L (≈ 3.03 µM).

For `CO/N=C(\C(=O)N[C@@H]1C(=O)N2C(C(=O)O)=C(COC(C)=O)CS[C@H]12)c1csc(N)n1` [CEFOTAXIME], the MIC with Escherichia coli came out at 0.25 mg/L (≈ 0.549 µM); against Staphylococcus aureus it was 0.08 mg/L (≈ 0.176 µM); against Klebsiella pneumoniae, 10.2 mg/L (≈ 22.5 µM); in the assay with Pseudomonas aeruginosa, 62.4 mg/L (≈ 137 µM); in the assay with Salmonella typhi, 20.3 mg/L (≈ 44.6 µM).

Consider `CC1(C)S[C@@H]2[C@H](NC(=O)Cc3ccccc3)C(=O)N2[C@H]1C(=O)O` [PENICILLIN G], for which the MIC was 2.3 mg/L (≈ 6.88 µM) in the assay on Escherichia coli; 0.4 mg/L (≈ 1.2 µM) in the assay on Staphylococcus aureus; over 128 mg/L against Klebsiella pneumoniae; over 128 mg/L in the assay with Pseudomonas aeruginosa; over 128 mg/L in the assay on Salmonella typhi.
